# Results: ChEMBL document CHEMBL4414639, “Synthesis, Pharmacological Characterization, and Structure-Activity Relationships of Noncanonical Selective Agonists for α7 nAChRs” (J Med Chem, 2019)
# Active and inactive are the calls of the source. The rule behind the calls is not given here.
# Legend:
# [1] = target: T1, 5-hydroxytryptamine receptor 3A (Homo sapiens) (UniProt P46098); experiment: Antagonist activity at 5HT3A (unknown origin) transfected in HEK cells assessed as decrease in agonist-induced intracellular calcium release incubated for 30 mins by FRET assay; format: cell-based
# T1 sequence (whole entry): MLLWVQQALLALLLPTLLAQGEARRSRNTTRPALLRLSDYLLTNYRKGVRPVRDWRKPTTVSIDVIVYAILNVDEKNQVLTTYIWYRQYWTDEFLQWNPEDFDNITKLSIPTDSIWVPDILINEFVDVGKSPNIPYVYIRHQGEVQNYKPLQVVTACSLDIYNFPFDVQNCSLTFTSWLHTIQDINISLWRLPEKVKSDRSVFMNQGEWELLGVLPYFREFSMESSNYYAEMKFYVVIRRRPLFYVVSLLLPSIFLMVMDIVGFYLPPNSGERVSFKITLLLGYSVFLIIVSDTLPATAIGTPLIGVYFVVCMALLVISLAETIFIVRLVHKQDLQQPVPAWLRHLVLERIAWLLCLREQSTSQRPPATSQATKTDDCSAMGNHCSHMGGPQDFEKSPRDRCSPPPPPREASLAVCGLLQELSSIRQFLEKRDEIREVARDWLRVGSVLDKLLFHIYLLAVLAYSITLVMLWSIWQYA
# How it was run: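 CNiFER HEK cell monolayers stably expressing the receptor. Test compound at three concentrations in aCSF, preincubated 30 min at 37 °C, 6% CO2, before agonist addition: epibatidine for α4β2, 5-HT for 5-HT3A. TN-XXL FRET ratio (527/485 nm) read over 120 s at 37 °C, agonist injected at 30 s, triplicate wells. Agonist EC50 shifts fitted. KA computed as [A]/(DR−1) (competitive) or [A]/(Δmax/Δ−1) (noncompetitive). At least three independent experiments. α4β2 stoichiometry not distinguished.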
# [2] = target: T2, Neuronal acetylcholine receptor subunit alpha-7 (Homo sapiens, UniProt P36544); experiment: Agonist activity at human alpha7 nAChR transfected in HEK cells assessed as increase in intracellular calcium release incubated for 30 mins in presence of PNU-120596 by FRET assay; format: cell-based
# How it was run: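 HEK cell line stably expressing α7 nAChR and the CNiFER (TN-XXL) biosensor, grown in DMEM + 10% FBS, 1% glutamine, 37 °C, 6% CO2. Cells preincubated 30 min at 37 °C in aCSF containing 10 μM PNU-120596 (final). Agonist injected at 30 s. FRET ratio (527/485 nm) followed over 120 s at 37 °C, triplicate wells. EC50 from variable-slope sigmoidal fit of mean peak ratios, normalized to the 316 μM response.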
# [3] = target: T3, Neuronal acetylcholine receptor; alpha4/beta2 (Homo sapiens) (UniProt P17787+P43681); experiment: Antagonist activity at alpha4beta2 nAChR (unknown origin) transfected in HEK cells assessed as decrease in epibatidine-induced intracellular calcium release incubated for 30 mins by FRET assay
# [4] = target: T2, Neuronal acetylcholine receptor subunit alpha-7; experiment: Agonist activity at human alpha7 nAChR expressed in Xenopus laevis oocytes assessed as increase in channel currents at 30 uM at -60 mV holding potential by two electrode voltage clamp assay; format: cell-based
# How it was run: (§1)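 Oocytes expressing human α7 nAChR (with human RIC-3 cDNA available), clamped at -60 mV in Ringer's pH 7.2 with 1 µM atropine, 2 mL/min flow. Drug applied 12 s, 211 s washout. Responses normalized to mean of two 60 µM ACh precontrol responses per oocyte. Data from six cells. Concentration-response data fit to the Hill equation. Sequence included 30 µM test compound, then 60 µM ACh, then 10 µM PNU-120596.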
# [5] = target: T2, Neuronal acetylcholine receptor subunit alpha-7; experiment: Agonist activity at human alpha7 nAChR expressed in Xenopus laevis oocytes assessed as increase in channel currents at -60 mV holding potential by two electrode voltage clamp assay relative Ach; format: cell-based; how it was run: as §1
# [6] = target: T2, Neuronal acetylcholine receptor subunit alpha-7; experiment: Inhibition of human alpha7 nAChR expressed in Xenopus laevis oocytes assessed as decrease in ACh-induced channel currents at -60 mV holding potential by two electrode voltage clamp assay; format: cell-based
# How it was run: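 Human α7 nAChR in oocytes under two-electrode voltage clamp at -60 mV, Ringer's pH 7.2, 2 mL/min. Test compound applied 12 s with 211 s washout, then 60 µM ACh applied. ACh response normalized to the mean of two ACh precontrols per oocyte. Inhibition concentration-response curves from six cells, Hill equation fit.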
# Mus musculus [7] = organism: Mus musculus; experiment: Agonist activity at mouse alpha1beta1epsilondelta nAChR expressed in Xenopus laevis oocytes assessed as increase in channel currents at 30 uM at -60 mV holding potential by two electrode voltage clamp assay; format: cell-based
# How it was run: (§2)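 Two-electrode voltage clamp on oocytes at -60 mV in Ringer's (115 mM NaCl, 2.5 mM KCl, 1.8 mM CaCl2, 10 mM HEPES, 1 µM atropine, pH 7.2), 4 mL/min flow. Test compound applied 6 s, then 271 s washout. Normalized to mean of two ACh precontrols: 30 µM for α1β1εδ, 100 µM for α3β4, 100 µM for LS α4β2, 10 µM for HS α4β2.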
# [8] = target: T4, Neuronal acetylcholine receptor; alpha3/beta4 (Homo sapiens) (UniProt P30926+P32297); experiment: Agonist activity at human alpha3beta4 nAChR expressed in Xenopus laevis oocytes assessed as increase in channel currents at 30 uM at -60 mV holding potential by two electrode voltage clamp assay; format: cell-based; how it was run: as §2
# [9] = target: T3, Neuronal acetylcholine receptor; alpha4/beta2 (Homo sapiens); experiment: Agonist activity at human (alpha4)2 (beta2)3 nAChR expressed in Xenopus laevis oocytes assessed as increase in channel currents at 30 uM at -60 mV holding potential by two electrode voltage clamp assay; format: cell-based; how it was run: as §2
# [10] = target: T3, Neuronal acetylcholine receptor; alpha4/beta2 (Homo sapiens); experiment: Agonist activity at human (alpha4)3 (beta2)2 nAChR expressed in Xenopus laevis oocytes assessed as increase in channel currents at 30 uM at -60 mV holding potential by two electrode voltage clamp assay; format: cell-based; how it was run: as §2
# Mus musculus [11] = organism: Mus musculus; experiment: Inhibition of mouse alpha1beta1epsilondelta nAChR expressed in Xenopus laevis oocytes assessed as increase in channel currents at 30 uM at -60 mV holding potential by two electrode voltage clamp assay; format: cell-based
# [12] = target: T4, Neuronal acetylcholine receptor; alpha3/beta4 (Homo sapiens); experiment: Inhibition of human alpha3beta4 nAChR expressed in Xenopus laevis oocytes assessed as increase in channel currents at 30 uM at -60 mV holding potential by two electrode voltage clamp assay; format: cell-based
# [13] = target: T3, Neuronal acetylcholine receptor; alpha4/beta2 (Homo sapiens); experiment: Inhibition of human (alpha4)2 (beta2)3 nAChR expressed in Xenopus laevis oocytes assessed as increase in channel currents at 30 uM at -60 mV holding potential by two electrode voltage clamp assay; format: cell-based
# [14] = target: T3, Neuronal acetylcholine receptor; alpha4/beta2 (Homo sapiens); experiment: Inhibition of human (alpha4)3 (beta2)2 nAChR expressed in Xenopus laevis oocytes assessed as increase in channel currents at 30 uM at -60 mV holding potential by two electrode voltage clamp assay; format: cell-based
# [15] = target: T2, Neuronal acetylcholine receptor subunit alpha-7; experiment: Agonist activity at human alpha7 nAChR expressed in Xenopus laevis oocytes assessed as increase in channel currents at 30 uM at -60 mV holding potential in presence of 10 uM PNU-120596 by two electrode voltage clamp assay; format: cell-based; how it was run: as §1
# [16] = target: T2, Neuronal acetylcholine receptor subunit alpha-7; experiment: Agonist activity at human alpha7 nAChR expressed in Xenopus laevis oocytes assessed as increase in channel currents at 30 uM at -60 mV holding potential followed washout for 211 sec and then 60 uM of Ach was applied by two electrode voltage clamp assay
# T2 sequence (P36544 whole entry): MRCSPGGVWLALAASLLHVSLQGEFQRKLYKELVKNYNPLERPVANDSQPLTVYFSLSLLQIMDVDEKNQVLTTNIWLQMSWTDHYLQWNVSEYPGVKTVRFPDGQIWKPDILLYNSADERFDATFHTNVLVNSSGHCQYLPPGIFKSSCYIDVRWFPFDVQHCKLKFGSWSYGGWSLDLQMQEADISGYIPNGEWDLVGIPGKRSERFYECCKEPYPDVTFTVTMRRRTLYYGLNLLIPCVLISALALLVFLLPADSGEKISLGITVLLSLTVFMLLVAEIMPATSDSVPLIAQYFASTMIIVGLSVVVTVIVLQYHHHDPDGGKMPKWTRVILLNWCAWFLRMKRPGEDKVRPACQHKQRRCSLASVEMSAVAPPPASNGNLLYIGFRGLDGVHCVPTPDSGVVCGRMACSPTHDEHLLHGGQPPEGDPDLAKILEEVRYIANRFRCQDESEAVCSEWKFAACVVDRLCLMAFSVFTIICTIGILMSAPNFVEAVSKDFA
compound,measurement,setting,value
COc1cccc(OC)c1-c1cc(N(Cc2ccccn2)Cc2ccccn2)nc(N)n1,Ka,[1],> 10 µM
same,EC50,[2],5400 nM
same,Ka,[3],7.1 µM
Fc1ccccc1-c1cc(N(Cc2ccccn2)Cc2ccccn2)ncn1,Ka,[1],8.4 µM
same,EC50,[2],360 nM
same,Ka,[3],5.6 µM
COc1ccccc1-c1cc(N(Cc2ccccn2)Cc2ccccn2)ncn1,Ka,[1],> 10 µM
same,EC50,[2],140 nM
same,Activity,[4],Active
same,EC50,[5],3350 nM
same,Imax,[5],0.89
same,IC50,[6],3500 nM
same,Activity,Mus musculus [7],inactive
same,Activity,[8],inactive
same,Activity,[9],inactive
same,Activity,[10],inactive
same,inhibition activity (active/inactive),Mus musculus [11],Active
same,inhibition,[12],Active
same,inhibition,[13],inactive
same,inhibition,[14],inactive
same,Activity,[15],Active
same,Ka,[3],7.9 µM
same,Activity,[16],inactive
CC(C)COc1ccccc1-c1cc(N(Cc2ccccn2)Cc2ccccn2)nc(N)n1,Ka,[1],5.5 µM
same,EC50,[2],1600 nM
same,Ka,[3],1.3 µM
c1ccc(CN(Cc2ccccn2)c2cc(N3CCOCC3)ncn2)nc1,Ka,[1],> 10 µM
same,EC50,[2],> 13300 nM
same,Ka,[3],> 10 µM
COc1ccccc1-c1cc(N(Cc2ccccn2)Cc2ccccn2)nc(C(F)(F)F)n1,Ka,[1],3.7 µM
same,EC50,[2],530 nM
same,Ka,[3],1.7 µM
c1ccc(CN(Cc2ccccn2)c2cc(-c3ccsc3)ncn2)nc1,Ka,[1],> 10 µM
same,EC50,[2],2100 nM
same,Ka,[3],> 10 µM
CSc1nc(-c2ccsc2)cc(N(Cc2ccccn2)Cc2ccccn2)n1,Ka,[1],2.2 µM
same,EC50,[2],1800 nM
same,Ka,[3],3.4 µM
COc1cc(F)ccc1-c1cc(N(Cc2ccccn2)Cc2ccccn2)nc(N)n1,Ka,[1],> 10 µM
same,EC50,[2],120 nM
same,Ka,[3],4.8 µM
COc1ncccc1-c1cc(N(Cc2ccccn2)Cc2ccccn2)nc(N)n1,Ka,[1],> 10 µM
same,EC50,[2],230 nM
same,Ka,[3],> 10 µM
COc1ccccc1-c1cc(N(Cc2ccccn2)Cc2ccccn2)nc(S(C)(=O)=O)n1,Ka,[1],> 10 µM
same,EC50,[2],690 nM
same,Ka,[3],7.2 µM
Nc1nc(-c2ccccc2Cl)cc(N(Cc2ccccn2)Cc2ccccn2)n1,Ka,[1],> 10 µM
same,EC50,[2],160 nM
same,Ka,[3],3.4 µM
COc1ccccc1-c1cc(N(Cc2ccccn2)Cc2ccccn2)nc(SC)n1,Ka,[1],2.8 µM
same,EC50,[2],110 nM
same,Ka,[3],1.1 µM
COc1ccc(-c2cc(N(Cc3ccccn3)Cc3ccccn3)ncn2)c(F)c1,Ka,[1],5.4 µM
same,EC50,[2],69 nM
same,Activity,[4],Active
same,EC50,[5],600 nM
same,Imax,[5],0.53
same,IC50,[6],1300 nM
same,Activity,Mus musculus [7],inactive
same,Activity,[8],inactive
same,Activity,[9],inactive
same,Activity,[10],inactive
same,inhibition activity (active/inactive),Mus musculus [11],Active
same,inhibition,[12],Active
same,inhibition,[13],inactive
same,inhibition,[14],inactive
same,Activity,[15],Active
same,Ka,[3],3 µM
same,Activity,[16],inactive
CSc1ccccc1-c1cc(N(Cc2ccccn2)Cc2ccccn2)nc(N)n1,Ka,[1],> 10 µM
same,EC50,[2],240 nM
same,Ka,[3],4.3 µM
COc1ccccc1-c1cc(N(Cc2ccccc2)Cc2ccccn2)nc(N)n1,Ka,[1],4.1 µM
same,EC50,[2],> 13300 nM
same,Ka,[3],1.3 µM
CC(C)Oc1ccccc1-c1cc(N(Cc2ccccn2)Cc2ccccn2)nc(N)n1,Ka,[1],> 10 µM
same,EC50,[2],890 nM
same,Ka,[3],1.5 µM
COc1ccc(-c2cc(N(Cc3ccccn3)Cc3ccccn3)nc(N)n2)c(F)c1,Ka,[1],5.3 µM
same,EC50,[2],30 nM
same,Activity,[4],Active
same,EC50,[5],110 nM
same,Imax,[5],0.84
same,IC50,[6],470 nM
same,Activity,Mus musculus [7],inactive
same,Activity,[8],inactive
same,Activity,[9],inactive
same,Activity,[10],inactive
same,inhibition activity (active/inactive),Mus musculus [11],Active
same,inhibition,[12],Active
same,inhibition,[13],inactive
same,inhibition,[14],inactive
same,Activity,[15],Active
same,Ka,[3],3.2 µM
same,Activity,[16],inactive
COc1ccccc1-c1cc(N(Cc2ccccn2)Cc2ccccn2)nc([S+](C)[O-])n1 (configuration not stated),Ka,[1],> 10 µM
same,EC50,[2],920 nM
same,Ka,[3],> 10 µM
FC(F)(F)c1nc(-c2ccsc2)cc(N(Cc2ccccn2)Cc2ccccn2)n1,Ka,[1],3.6 µM
same,EC50,[2],2500 nM
same,Ka,[3],0.96 µM
